The text below walks through data of ChEMBL document CHEMBL1275305, “Synthesis and in vitro study of pseudo-peptide thioureas containing α-aminophosphonate moiety as potential antitumor agents” (Eur J Med Chem, 2010).

Experiment [1] has as its system PC-3. In words: Antitumor activity against human PC3 cells assessed as growth inhibition at 10 uM after 24 hrs by relative to control. The conditions noted are these: PC-3, 24 h. Format: functional. An outline of the steps: (§1)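 MTT growth-inhibition screen: 2.0×10^4 cells per well incubated with test compound for 24 h at 37 °C under 5% CO2. MTT then added, supernatant discarded and DMSO added. Absorbance read at 595 nm. Three separate experiments, each run in triplicate.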

The test system of experiment [2] is BGC-823. In words: Antitumor activity against human BGC823 cells assessed as growth inhibition at 10 uM after 24 hrs by relative to control. Format: functional. The conditions noted are these: BGC-823, 24 h. In outline:
as §1

The next experiment concerns Bcap37. Briefly: Antitumor activity against human Bcap37 cells assessed as growth inhibition at 10 uM after 24 hrs by relative to control. The conditions noted are these: Bcap37, 24 h. Format: functional. An outline of the steps: as §1
For experiment [3], the system named is PC-3. Briefly: Cytotoxicity against human PC3 cells at 1 uM after 72 hrs by relative to control. It counts as functional. Particulars: PC-3, 72 h. In outline: (§2)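 Cells grown in RPMI 1640 with 10% FBS and plated at 2×10^3 cells/well. Compounds were taken up in DMSO, diluted in medium and given at 1-100 µM for 72 h. Controls received 0.1% DMSO. MTT was read 4 h later as formazan absorbance at 595 nm. % cytotoxicity was blank-corrected against control, IC50 taken at 50% cell survival. Three experiments, each in triplicate.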

The test system of experiment [4] is PC-3. In words: Cytotoxicity against human PC3 cells at 20 uM after 72 hrs by relative to control. The conditions noted are these: PC-3, 72 h. Format: functional. In outline:
as §2

The subject of experiment [5] is PC-3. Briefly: Cytotoxicity against human PC3 cells after 72 hrs by MTT assay. The conditions noted are these: PC-3, 72 h. Format: functional, cell-based. An outline of the steps: as §2
(Formazan colour is commonly taken as a measure of viable cells.)

The subject of experiment [6] is PC-3. In words: Cytotoxicity against human PC3 cells at 10 uM after 72 hrs by relative to control. Format: functional. The conditions noted are these: PC-3, 72 h. An outline of the steps:
as §2

In experiment [7] the test system is PC-3. Briefly: Cytotoxicity against human PC3 cells at 5 uM after 72 hrs by relative to control. Format: functional. The conditions noted are these: PC-3, 72 h. An outline of the steps:
as §2

Experiment [8] deals with BGC-823. Briefly: Cytotoxicity against human BGC823 cells at 20 uM after 72 hrs by relative to control. Format: functional. Particulars: BGC-823, 72 h. An outline of the steps:
as §2

The subject of experiment [9] is BGC-823. In words: Cytotoxicity against human BGC823 cells at 10 uM after 72 hrs by relative to control. It counts as functional. The conditions noted are these: BGC-823, 72 h. In outline: as §2
Experiment [10] relates to BGC-823. Briefly: Cytotoxicity against human BGC823 cells at 5 uM after 72 hrs by relative to control. Particulars: BGC-823, 72 h. It counts as functional. In outline:
as §2

The subject of experiment [11] is BGC-823. Briefly: Cytotoxicity against human BGC823 cells at 1 uM after 72 hrs by relative to control. It counts as functional. Particulars: BGC-823, 72 h. In outline:
as §2

Experiment [12] deals with BGC-823. Briefly: Cytotoxicity against human BGC823 cells after 72 hrs by MTT assay. It counts as functional, cell-based. Particulars: BGC-823, 72 h. In outline: as §2

Consider `CCCCOP(=O)(OCCCC)C(NC(=S)N[C@@H](Cc1ccccc1)C(=O)NCc1ccccc1F)c1ccccc1` (stereo partly drawn), for which the inhibition (commonly the change of the read-out against control, counted positive when it falls) at 10 µM in the experiment on PC-3 [1] amounted to 22.5%; with BGC-823 [2], 30.1%; in the experiment on Bcap37, 32.1%.
As to `CCCCOP(=O)(OCCCC)C(NC(=S)N[C@@H](Cc1ccccc1)C(=O)NCc1ccc(F)cc1)c1ccccc1` (stereo partly drawn), the inhibition at 10 µM amounted to 19.7% in the experiment on PC-3 [1], 26.1% with BGC-823 [2] and 48.4% with Bcap37.
For `CCCCOP(=O)(OCCCC)C(NC(=S)N[C@H](Cc1ccccc1)C(=O)NCc1ccccc1F)c1ccccc1` (stereo partly drawn), in that order: 18%, 30.1% and 34%.
The corresponding values for `CCCCOP(=O)(OCCCC)C(NC(=S)N[C@H](Cc1ccccc1)C(=O)NCc1ccc(F)cc1)c1ccccc1` (stereo partly drawn) are 33.6%, 33.2% and 35.8%.
The corresponding values for `CCCCOP(=O)(OCCCC)C(NC(=S)N[C@H](Cc1ccccc1)C(=O)NCc1ccccc1)c1ccccc1` (stereo partly drawn) are 21.7%, 22.7% and 46.6%.
In the experiment with PC-3 [3], `CCOP(=O)(OCC)C(NC(=S)N[C@H](Cc1ccccc1)C(=O)NCc1ccccc1F)c1ccccc1` (stereo partly drawn) returned an inhibition at 1 µM of 4.9%. Besides, in the experiment on PC-3 [4], testing at 20 µM gave an inhibition of 97.2%. The inhibition at 10 µM in the experiment on PC-3 [1] was determined as 73.1%; in the experiment on PC-3 [6], 73.1%; with BGC-823 [2] it was 30.1%; in the experiment with Bcap37, 70.2%. In the experiment with PC-3 [5], the IC50 (in general, the concentration at which inhibition is half-maximal) amounted to 6.7 µM. The compound also gave an inhibition at 5 µM in the experiment on PC-3 [7] of 45.6%.
Regarding `CCCOP(=O)(OCCC)C(NC(=S)N[C@H](Cc1ccccc1)C(=O)NCc1ccccc1F)c1ccccc1` (stereo partly drawn), the values for the inhibition at 10 µM with PC-3 [1], in the experiment on BGC-823 [2] and with Bcap37 were 30.6%, 11.1% and 17.2%, respectively.
The corresponding values for `CCOP(=O)(OCC)C(NC(=S)N[C@@H](Cc1ccccc1)C(=O)NCc1ccccc1)c1ccccc1` (stereo partly drawn) are 20.1%, 18.3% and 16.9%.
In the case of `CC(C)OP(=O)(OC(C)C)C(NC(=S)N[C@H](Cc1ccccc1)C(=O)NCc1ccccc1F)c1ccccc1` (stereo partly drawn), the inhibition at 10 µM with PC-3 [1] turned out to be 14.3%; in the experiment on BGC-823 [2], 51.6%; in the experiment on Bcap37, 27.8%.
The corresponding values for `CCCOP(=O)(OCCC)C(NC(=S)N[C@@H](Cc1ccccc1)C(=O)NCc1ccccc1)c1ccccc1` (stereo partly drawn) are 33.5%, 35.7% and 35.4%.
In the case of `CCOP(=O)(OCC)C(NC(=S)N[C@H](Cc1ccccc1)C(=O)NCc1ccc(F)cc1)c1ccccc1` (stereo partly drawn), the inhibition at 10 µM with PC-3 [1] is 32.4%; in the experiment with BGC-823 [2], 44.5%; with Bcap37, 34%.
Turning to `CC(C)OP(=O)(OC(C)C)C(NC(=S)N[C@@H](Cc1ccccc1)C(=O)NCc1ccccc1)c1ccccc1` (stereo partly drawn), in the experiment with PC-3 [3], the inhibition at 1 µM came out at 2.7%. In the experiment on PC-3 [4], the inhibition at 20 µM is 50.1%. Also, the inhibition at 10 µM in the experiment on PC-3 [1] worked out at 50.1%; with PC-3 [6], 21.8%; with BGC-823 [2], 27.9%; in the experiment with Bcap37, 24.4%. Further, in the experiment with PC-3 [5], the IC50 worked out at 19.5 µM. In the experiment on PC-3 [7], at 5 µM the inhibition was 12.8%.
Take `CCCOP(=O)(OCCC)C(NC(=S)N[C@H](Cc1ccccc1)C(=O)NCc1ccc(F)cc1)c1ccccc1` (stereo partly drawn): the inhibition at 10 µM in the experiment with PC-3 [1] stood at 30.6%; in the experiment on BGC-823 [2] it was 53.9%; in the experiment on Bcap37, 12.6%.
As for `CCCCOP(=O)(OCCCC)C(NC(=S)N[C@@H](Cc1ccccc1)C(=O)NCc1ccccc1)c1ccccc1` (stereo partly drawn), the results for the inhibition at 10 µM in the experiment on PC-3 [1], in the experiment with BGC-823 [2] and in the experiment with Bcap37 were 22.8%, 21.1% and 34.5%, respectively.
For `CC(C)OP(=O)(OC(C)C)C(NC(=S)N[C@H](Cc1ccccc1)C(=O)NCc1ccc(F)cc1)c1ccccc1` (stereo partly drawn), in that order: 34.8%, 20.8% and 27%.
The corresponding values for `CCOP(=O)(OCC)C(NC(=S)N[C@@H](Cc1ccccc1)C(=O)NCc1ccccc1F)c1ccccc1` (stereo partly drawn) are 19.3%, 30.1% and 25.9%.
For `CCCOP(=O)(OCCC)C(NC(=S)N[C@@H](Cc1ccccc1)C(=O)NCc1ccccc1F)c1ccccc1` (stereo partly drawn), in that order: 18.1%, 11.1% and 44.7%.
Regarding `CC(C)OP(=O)(OC(C)C)C(NC(=S)N[C@@H](Cc1ccccc1)C(=O)NCc1ccccc1F)c1ccccc1` (stereo partly drawn), the values for the inhibition at 10 µM in the experiment on PC-3 [1], in the experiment with BGC-823 [2] and with Bcap37 were 26.8%, 47.9% and 44.4%, respectively.
`CCOP(=O)(OCC)C(NC(=S)N[C@@H](Cc1ccccc1)C(=O)NCc1ccc(F)cc1)c1ccccc1` (stereo partly drawn): the figures for the inhibition at 10 µM in the experiment on PC-3 [1], in the experiment with BGC-823 [2] and with Bcap37 were 27.9%, 22.9% and 26.1%, respectively.
`CCCOP(=O)(OCCC)C(NC(=S)N[C@@H](Cc1ccccc1)C(=O)NCc1ccc(F)cc1)c1ccccc1` (stereo partly drawn): the inhibition at 1 µM in the experiment on PC-3 [3] turned out to be 18.1%. In the experiment on PC-3 [4], this compound showed an inhibition at 20 µM of 51.2%. The inhibition at 10 µM with PC-3 [1] is 56.7%; in the experiment on PC-3 [6], 28%; in the experiment on BGC-823 [2], 21%; in the experiment with Bcap37 it was 24%. The IC50 with PC-3 [5] came out at 22.1 µM. 5 µM produced 19.8% inhibition in the experiment on PC-3 [7].
On to `CC(C)OP(=O)(OC(C)C)C(NC(=S)N[C@@H](Cc1ccccc1)C(=O)NCc1ccc(F)cc1)c1ccccc1` (stereo partly drawn), for which the inhibition at 1 µM with PC-3 [3] was found to be 15.8%; with BGC-823 [11] it was 30.6%. Besides, the inhibition at 20 µM is 100% in the experiment on BGC-823 [8] and 66.7% in the experiment with PC-3 [4]. Further, the inhibition at 10 µM is 89.1% in the experiment on BGC-823 [9]; 58.6% in the experiment on PC-3 [1]; 31.4% with PC-3 [6]; 89.1% in the experiment with BGC-823 [2]; 53.1% in the experiment on Bcap37. Also, the inhibition at 5 µM in the experiment on BGC-823 [10] was determined as 70.1%; in the experiment with PC-3 [7], 17.3%. For the same compound, the results for the IC50 in the experiment with BGC-823 [12] and with PC-3 [5] were 4.7 µM and 17.2 µM, respectively.
The compound `CCOP(=O)(OCC)C(NC(=S)N[C@H](Cc1ccccc1)C(=O)NCc1ccccc1)c1ccccc1` (stereo partly drawn) came in with an inhibition at 1 µM in the experiment on PC-3 [3] of 10.4%. Besides, in the experiment with PC-3 [4], the inhibition at 20 µM was determined as 73.8%. The inhibition at 10 µM in the experiment with PC-3 [1] is 56.9%; in the experiment on PC-3 [6], 56.9%; in the experiment with BGC-823 [2], 55.7%; in the experiment on Bcap37 it was 52.3%. Further, half-maximal inhibition in the experiment on PC-3 [5] (IC50) was put at 11.2 µM. For the same compound, at 5 µM the inhibition in the experiment with PC-3 [7] was 21.2%.
Consider `CCCOP(=O)(OCCC)C(NC(=S)N[C@H](Cc1ccccc1)C(=O)NCc1ccccc1)c1ccccc1` (stereo partly drawn), for which the inhibition at 10 µM in the experiment with PC-3 [1] is 30.8%; in the experiment with BGC-823 [2], 24.4%; in the experiment on Bcap37 it was 49.1%.
For the compound `CC(C)OP(=O)(OC(C)C)C(NC(=S)N[C@H](Cc1ccccc1)C(=O)NCc1ccccc1)c1ccccc1` (stereo partly drawn), the values for the inhibition at 10 µM in the experiment on PC-3 [1], in the experiment with BGC-823 [2] and with Bcap37 were 30.5%, 29% and 22.9%, respectively.
Compound `COc1cccc2c1C(=O)c1c(O)c3c(c(O)c1C2=O)C[C@@](O)(C(=O)CO)C[C@@H]3O[C@H]1C[C@H](N)[C@H](O)[C@H](C)O1` [DOXORUBICIN] registered an inhibition at 1 µM in the experiment on PC-3 [3] of 36.4%. In the experiment with PC-3 [4], this compound returned an inhibition at 20 µM of 100%. In the experiment on PC-3 [5], the IC50 came out at 3.3 µM. The inhibition at 10 µM in the experiment on PC-3 [6] came out at 98%; with BGC-823 [2], 93.8%. This compound also yielded an inhibition at 5 µM in the experiment with PC-3 [7] of 89.4%.
